Measurements from ChEMBL document CHEMBL1687819, “Identification and characterization of the multidrug resistance gene cfr in a Panton-Valentine leukocidin-positive sequence type 8 methicillin-resistant Staphylococcus aureus IVa (USA300) isolate” (2010).
≈ marks a conversion by molar mass, not a printed value.

How the values were obtained:
Assay type in all cases: functional
Staphylococcus aureus [1] = assay: Antibacterial activity against Staphylococcus aureus XU21-T1 harboring cfr-encoding conjugative pSCFS7 and fexA by broth microdilution method
Summary of the method: (§1)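 Broth microdilution MICs per CLSI M07-A8 and M100-S20, run side by side on clinical MRSA isolate M05/0060, its plasmid-cured derivative M05/0060-C1, plasmid-free novobiocin-resistant recipient XU21 and transconjugant XU21-T1. Curing was by five serial 24 h passages in BHI broth at 43°C, 200 rpm. Transconjugants came from filter mating, selected on BHI agar with novobiocin 100 µg/ml plus chloramphenicol 30 µg/ml.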

Staphylococcus aureus [2] = assay: Antibacterial activity against pSCFS7-deficient methicillin-resistant Staphylococcus aureus M05/0060-C1 by broth microdilution method; summary of the method: as §1
Staphylococcus aureus [3] = assay: Antibacterial activity against methicillin-resistant Staphylococcus aureus M05/0060 harboring cfr-encoding conjugative pSCFS7 and fexA by broth microdilution method; summary of the method: as §1
Staphylococcus aureus [4] = assay: Antibacterial activity against Staphylococcus aureus XU21 by broth microdilution method; summary of the method: as §1

Row | Compound | MIC (Staphylococcus aureus [1]) [µg/mL] | MIC (Staphylococcus aureus [2]) [µg/mL] | MIC (Staphylococcus aureus [3]) [µg/mL] | MIC (Staphylococcus aureus [4]) [µg/mL]
1 | O=C(N[C@H](CO)[C@H](O)c1ccc([N+](=O)[O-])cc1)C(Cl)Cl [CHLORAMPHENICOL] | 128 (≈ 396 µM) | 8 (≈ 24.8 µM) | 256 (≈ 792 µM) | 8 (≈ 24.8 µM)
2 | CCC[C@@H]1C[C@@H](C(=O)N[C@@H]([C@H]2O[C@H](SC)[C@H](O)[C@@H](O)[C@H]2O)[C@H](C)Cl)N(C)C1 [CLINDAMYCIN] | ≥ 128 | 0.25 (≈ 0.588 µM) | ≥ 128 | 0.25 (≈ 0.588 µM)
3 | CC[C@H]1OC(=O)[C@H](C)[C@@H](O[C@H]2C[C@@](C)(OC)[C@@H](O)[C@H](C)O2)[C@H](C)[C@@H](O[C@@H]2O[C@H](C)C[C@H](N(C)C)[C@H]2O)[C@](C)(O)C[C@@H](C)C(=O)[C@H](C)[C@@H](O)[C@]1(C)O [ERYTHROMYCIN] | 0.5 (≈ 0.681 µM) | ≥ 64 | ≥ 64 | 0.5 (≈ 0.681 µM)
4 | CS(=O)(=O)c1ccc([C@@H](O)[C@@H](CF)NC(=O)C(Cl)Cl)cc1 [FLORFENICOL] | 256 (≈ 715 µM) | 4 (≈ 11.2 µM) | 256 (≈ 715 µM) | 4 (≈ 11.2 µM)
5 | CC(=O)NC[C@H]1CN(c2ccc(N3CCOCC3)c(F)c2)C(=O)O1 [LINEZOLID] |  | 1 (≈ 2.96 µM) | 8 (≈ 23.7 µM) | 1 (≈ 2.96 µM)
6 | Cc1onc(-c2ccccc2)c1C(=O)N[C@@H]1C(=O)N2[C@@H]1SC(C)(C)[C@@H]2C(=O)O [OXACILLIN] | 0.12 (≈ 0.299 µM) | ≥ 32 | ≥ 32 | 0.12 (≈ 0.299 µM)
7 | C=C[C@]1(C)C[C@@H](OC(=O)CSCCN(CC)CC)[C@]2(C)[C@H](C)CC[C@]3(CCC(=O)[C@H]32)[C@@H](C)[C@@H]1O [TIAMULIN] | ≥ 128 | 1 (≈ 2.03 µM) | ≥ 128 | 1 (≈ 2.03 µM)
8 | CC1=C\[C@@H](O)CC(=O)Cc2nc(co2)C(=O)N2CCC=C2C(=O)O[C@H](C(C)C)[C@H](C)/C=C/C(=O)NC\C=C\1 [VIRGINIAMYCIN FACTOR M1] | 32 (≈ 60.9 µM) | 1 (≈ 1.9 µM) | 32 (≈ 60.9 µM) | 1 (≈ 1.9 µM)
